Rows were chosen to be rich in hits. Some 2.4% of all compounds tested hit in one or more screens of this group.
EWS-Fli block – blocks EWS/Fli oncoprotein-driven transcription; A673 NR0B1-luciferase reporter, viability-normalised; inhibition, % at 12.6 µM; actives 0.67% (n = 350,000); AID 651661;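 active means mean inhibition of at least 50% after viability correction, with every replicate also passing that limit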;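 further: firefly luciferase signal divided by Alamar Blue viability fluorescence both relative to DMSO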
rRNA inh HTS – selective bacterial rRNA inhibition in E. coli; actives 1.6% (n = 350,000); GFP signal change (wild-type ribosome), % (no concentration beside the values); E. coli WT GFP vs humanized-ribosome RFP mutants, fluorescence, 24 h; stronger effect = lower value; DMSO median 0, no signal -100; AID 720706;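 active means significant combined selectivity score with lowered wild-type GFP, culture density cut under 30%, mutant RFP and density less affected; inactive means any of these conditions unmet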
E-sel inducer – E-selectin induction on HUVECs; HUVEC E-selectin immunofluorescence imaging; normalized: neutral wells 0, TNF-alpha wells 100; activation, % at 7.58 µM; AID 686992; actives 0.37% (n = 260,000);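 active means mean E-selectin-positive cell signal at least 10% of the positive control, reached in at least 60% of replicates, without over 20% cell loss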
Target sequence (P16581 whole entry, looked up): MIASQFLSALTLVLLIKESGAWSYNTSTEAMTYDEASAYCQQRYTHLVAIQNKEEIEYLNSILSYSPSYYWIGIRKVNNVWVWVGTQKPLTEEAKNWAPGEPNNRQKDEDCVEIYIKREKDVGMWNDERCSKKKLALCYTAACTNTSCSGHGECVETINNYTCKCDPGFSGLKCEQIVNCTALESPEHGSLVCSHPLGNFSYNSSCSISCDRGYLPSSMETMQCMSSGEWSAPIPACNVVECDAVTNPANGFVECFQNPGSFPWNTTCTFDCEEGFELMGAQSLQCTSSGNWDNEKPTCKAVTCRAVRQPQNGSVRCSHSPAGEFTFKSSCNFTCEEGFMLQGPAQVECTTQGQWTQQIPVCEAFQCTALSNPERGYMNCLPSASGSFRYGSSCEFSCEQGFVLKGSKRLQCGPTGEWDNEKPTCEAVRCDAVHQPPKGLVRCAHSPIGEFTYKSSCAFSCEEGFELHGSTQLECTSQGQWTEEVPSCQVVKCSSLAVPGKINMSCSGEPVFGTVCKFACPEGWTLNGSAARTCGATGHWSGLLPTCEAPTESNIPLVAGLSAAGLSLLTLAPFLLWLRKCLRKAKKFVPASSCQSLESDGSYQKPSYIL
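Test system: HUVEC | Signal: Immunofluorescence imaging | Read-out: Percent E-selectin-positive cells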
LGR2 inh – blocks bursicon-induced cAMP signaling via Drosophila LGR2; HEK293 LGR2, CRE-luciferase, bursicon-stimulated, 4 h; inhibition, % at 9.99 µM; actives 0.35% (n = 380,000);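 active means drop in luminescence signal, shown as inhibition above about 50% in the replicate tests, limit read from the data, passing the limit was not always enough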;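 further: agonist challenge used bursicon conditioned medium at about half maximal strength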
A number is an active result; – = inactive; · = not tested or not shown.

SMILES	EWS-Fli block	rRNA inh HTS	E-sel inducer	LGR2 inh
Cc1cc(O)c(C(C)C)cc1C1(c2cc(C(C)C)c(O)cc2C)OC(=O)c2ccccc21	–	–	–	70
COc1ccc(-c2cccc(-c3nc(C(=O)NCC(F)(F)F)cc4c3[C@H](CCO)N([S@@](=O)C(C)(C)C)C4)c2)cc1	–	–	–	–
C[C@H]1CCCCO[C@H](CN(C)C(=O)Cc2ccccc2)[C@@H](C)CN([C@@H](C)CO)C(=O)c2cc(NS(=O)(=O)c3ccccc3)ccc2O1	–	–	–	–
O=S(=O)(c1ccccc1)N1C[C@H]2[C@@H](c3ccccc31)[C@@H](CO)N2Cc1ccccc1	–	-49	–	–
N#Cc1c(Cl)cccc1Oc1ccc(S(=O)(=O)Nc2ccccc2)cc1	–	-28	–	–
CC(C)NC(=O)NC(=O)COC(=O)c1cc(S(=O)(=O)N2CCCCC2)ccc1N1CCOCC1	·	–	–	–
CCc1nn(C(C)C(=O)N2CCN(c3ccc(OC)cc3)CC2)c(=O)c2cc3occc3n12 (stereo not given)	55	–	·	–
CCOC(=O)C1=C(c2ccccc2)OC(N)=C(C#N)C1c1ccncc1 (stereo not given)	–	–	·	–
COc1ccc(C=NNC(=S)Nc2ccc(F)cc2)cc1OC	–	–	–	50
Cc1nn(-c2ccccc2)c(C)c1CN(C)C(=O)c1ccc(S(=O)(=O)NCc2ccco2)cc1	–	-33	·	–
COC(=O)C[C@H]1CC[C@@H]2[C@@H](COc3ccc(NC(=O)Cc4cccs4)cc3C(=O)N2C)O1	–	–	–	–
C[C@H]1CN([C@@H](C)CO)C(=O)Cc2cc(NC(=O)Nc3ccc(C(F)(F)F)cc3)ccc2O[C@H]1CN(C)Cc1ccc(C(=O)Nc2ccccc2N)cc1	79	–	–	–
CO[C@H]1CN(C)C(=O)c2ccc(NS(C)(=O)=O)cc2OC[C@@H](C)NC[C@H]1C	–	–	–	–
COc1ccc(/C=N/NC(=O)Cc2ccc(Cl)cc2)cc1OC	–	–	·	–
COc1ccc(CN(C)C[C@H]2OCCCC[C@@H](C)Oc3ccc(NC(=O)Nc4ccc(F)cc4)cc3C(=O)N([C@H](C)CO)C[C@H]2C)cc1	67.1	–	–	–
O=C(Nc1ccccn1)c1csc2c1CCCC2	–	–	·	–
CCc1ccc(/C=N/NC(=O)Cc2ccc(OC)c(OC)c2)s1	·	-23.6	·	–
C[C@@H]1CN([C@H](C)CO)C(=O)c2cc(NS(C)(=O)=O)ccc2O[C@H]1CN(C)Cc1ccncc1	–	–	–	–
COc1ccc2c3c([nH]c2c1)[C@H](CO)N(C(=O)c1cccc(F)c1)CC31CN(C(=O)c2ccccc2)C1	–	–	–	–
CC(=O)C1=C(c2ccccc2)OC(N)=C(C#N)C1c1ccccc1C (stereo not given)	–	-33	–	–
CCOc1ccc2ncc(S(=O)(=O)c3ccc(C)cc3)c(N3CCC4(CC3)OCCO4)c2c1	–	–	140	–
Clc1cccc(CN2CCc3c([nH]c4ccccc34)C2)c1	–	–	–	–
COc1ccc2c3c([nH]c2c1)[C@@H](CO)N(S(=O)(=O)c1cn(C)cn1)CC31CCN(Cc2ccccc2)CC1	·	–	·	·
O=C1[C@H](Cc2ccc(C(F)(F)F)cc2)CCn2nncc2COC[C@H]2CCCCN12	·	–	·	·
COc1ccc(C2=Nc3ccccc3NC(=O)C2N(Cc2ccccc2)C(=O)C2=NNC(=O)CC2)cc1 (stereo not given)	–	-23	–	–
SMILES	EWS-Fli block	rRNA inh HTS	E-sel inducer	LGR2 inh
N=C(N)SCc1cn(-c2ccccc2)nc1-c1ccc(Br)cc1	–	–	·	100
CC(C)n1cnc2c(N(C)c3cccc(Cl)c3)nc(N(CCO)CCO)nc21	–	-33.2	–	–
CC(C)CCn1cnc2c(oc3nc4c(cc32)CCCC4)c1=O	–	–	·	68
Cc1noc(C)c1NC(=O)N(C)C[C@@H]1OCCCC[C@@H](C)Oc2ccc(NC(=O)c3ccncc3)cc2C(=O)N([C@H](C)CO)C[C@@H]1C	–	–	–	–
O=C(C[C@H]1CC[C@H](NC(=O)C2CCOCC2)[C@H](CO)O1)NCC1CC1	·	–	–	–
CCCn1c(C)cc(C(=O)COC(=O)c2ccc[nH]c2=O)c1C	·	·	–	56
COCc1cn(CC[C@H]2CC[C@@H](NC(=O)Cc3cccnc3)[C@H](CO)O2)nn1	–	–	–	–
COc1ccccc1NCC(=O)Nc1cc(S(=O)(=O)N2CCOCC2)ccc1N1CCOCC1	–	–	–	–
C[C@@H]1CN(C)C(=O)c2cccc(N)c2O[C@H]1CN(C)C(=O)OC(C)(C)C	·	–	·	·
CC(/C=C1\SC(=S)N(NC(=O)c2ccc(O)cc2)C1=O)=C\c1ccccc1	–	-25	·	–
C[C@@H]1CN([C@H](C)CO)C(=O)Cc2cc(NC(=O)Cn3cnnn3)ccc2O[C@@H]1CN(C)C(=O)Nc1ccc(F)cc1	–	–	–	–
O=C1OCCC1Sc1nnc(-c2ccc(Cl)cc2Cl)o1 (stereo not given)	–	–	–	74
CC=Cc1ccc2n(c1=O)C[C@H]1[C@H](CO)[C@@H](C(=O)NCCN3CCCC3)N(C(=O)NC(C)C)[C@@H]21 (mixture of isomers)	–	–	–	–
O=C(N[C@H]1CC[C@H](CCNC(=O)c2ccccc2F)O[C@H]1CO)c1cnccn1	–	–	–	–
O=S(=O)(c1ccccc1F)N1CC[C@@H]2[C@H]1c1cc(-c3cccc(F)c3)ccc1N[C@@H]2CO	–	–	–	96.6
CO[C@H]1CN(C)C(=O)c2cc(NC(=O)Nc3ccc(Cl)cc3)ccc2OC[C@H](C)NC[C@H]1C	–	–	66	–
CS(=O)(=O)c1ccc(S(=O)(=O)NCC2CCN(C(=O)C(=O)c3cc4ccccc4o3)CC2)cc1	–	–	–	–
C[C@H]1CN([C@@H](C)CO)C(=O)c2cc(NC(=O)Cn3cnnn3)ccc2O[C@H]1CN(C)S(=O)(=O)c1ccccc1	–	–	36.0	–
COc1ccccc1C1CC(=O)Nc2cc(C)c(C)cc21 (stereo not given)	54	–	·	–
COc1cccc(C(=O)CSc2nnc(COc3cccc4cccnc34)o2)c1	–	-35	·	–
COCCn1nnnc1C(c1cccs1)N1CCN(c2nc3ccccc3s2)CC1 (stereo not given)	–	-22	·	–
Cn1cnc(S(=O)(=O)N2C[C@H](O)COC[C@H]3O[C@H](CC(=O)NC4Cc5ccccc5C4)CC[C@@H]32)c1	–	–	–	–
CCOC(=O)c1sc2ncc([N+](=O)[O-])cc2c1N	–	-36.2	·	–
COc1cccc(N2CCN(C(=O)c3cn(Cc4ccccc4)nc3-c3cccnc3)CC2)c1	57	–	–	–
C[C@@H]1CN([C@@H](C)CO)C(=O)c2cc(NC(=O)Nc3ccc4c(c3)OCO4)ccc2O[C@H]1CN(C)Cc1ccc(-c2ccccc2)cc1	–	–	60	–
COc1ccc(C(=O)/C=C/C(=O)N(CC(=O)NC2CCCCC2)CC2CCCO2)c(O)c1 (stereo not given)	56.2	–	–	104.1
COc1ccc(S(=O)(=O)N(C)C[C@H]2Oc3ccc(NS(=O)(=O)c4c(C)noc4C)cc3C(=O)N([C@H](C)CO)C[C@@H]2C)cc1	–	–	–	–
Cc1ccc(CN2CCN(/N=C\c3cccc([N+](=O)[O-])c3)CC2)cc1	–	-25	–	–
C[C@@H]1CN([C@H](C)CO)C(=O)c2cccc(NC(=O)Nc3ccc(C(F)(F)F)cc3)c2O[C@H]1CN(C)C(=O)Nc1ccccc1	–	–	–	–
COc1cccc(NC(=O)C2CCC(CNS(=O)(=O)c3cccs3)CC2)c1 (stereo not given)	–	-21.1	·	–

Source: PubChem BioAssay
